Assay outcomes deposited in PubChem BioAssay by several laboratories.
Measles CPE – protection of cells from measles virus; 1.5% of 140,000 active; Measles virus-infected cells, CPE protection, absorbance; protection (pct of control), % at 4 µM; in the data active = protection mostly above about 24%, no sharp cut-off; inactive = mostly below about 26%
BB579 growth dn – yeast BB579 growth reduction in restrictive medium; S. cerevisiae BB579 growth, OD615, 48 h; inhibition, % at 10 µM; 0.51% of 140,000 active; AID 804;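 active = inhibition above a set limit, 3 SD over the mean compound inhibition, cut at about 44% in these data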
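System: DeaD yeast strain BB579; buffer or medium: CSMM-D dextrose restrictive medium; technique: OD at 615 nm; schedule: 4 h cell preincubation, 48 h compound exposure, 30 °C humidified; doses: single 10 µM dose; controls: amphotericin B 10 µg/mL, positive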
Yeast life ext – yeast lifespan extension. 0.68% of 130,000 active. inhibition of the nicotinamide effect, % at 10 µM. S. cerevisiae growth with nicotinamide, OD615; deaD strain in restrictive glucose medium;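 active = inhibition above a set limit, placed 3 SD over the median of all compounds, cut at about 26% in these data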
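Buffer or medium: CSMM-D glucose medium, restrictive; test system: modified budding yeast, DeaD strain; compound: single dose 10 µM compound, 0.25% DMSO; schedule: culture preincubation 4 h, compound exposure 48 h, both 30 °C; detection: optical density (absorbance) at 615 nm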
RAM inhibit – inhibitors of the yeast RAM network. S. cerevisiae dse1pr::URA3 reporter, 5-FOA growth OD615, 2 d; analog-sensitive cbk1-as2 kinase mutant strain. inhibition, % at 50 µM. 1.8% of 190,000 active. AID 868;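 active = inhibition above a set limit, 3 SD over mean compound inhibition, cut at about 8.4% in these data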;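 note: inhibition rescues growth on 5-FOA so higher OD means more RAM inhibition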
A number is an active result. A selection: hits, their analogues and other compounds. The true share with any hit is near 3.6%.

CCC(C)[C@H](NC(=O)Nc1ccc(S(N)(=O)=O)cc1)C(=O)O (some centres not stated) was read as Measles CPE inactive, BB579 growth dn inactive, Yeast life ext inactive and RAM inhibit inactive.
O=C1CNC(=O)/C1=C\c1ccc(O)cc1 was read as Measles CPE inactive, BB579 growth dn inactive, Yeast life ext inactive and RAM inhibit inactive.
Screening CC(=O)NC(CCS(C)(=O)=O)C(=O)Nc1ccc2c(c1)OCO2 (configuration not stated) returned Measles CPE inactive, BB579 growth dn 44.1, Yeast life ext inactive and RAM inhibit inactive.
Screening Cc1ccc(C2c3c(C)nn(-c4ccc([N+](=O)[O-])cc4)c3N=C3C(=O)Nc4ccccc4N32)cc1 (configuration not stated) returned RAM inhibit 9.9.
For Clc1ccc(N/N=C/c2cccnc2)cc1 the results were Measles CPE inactive, BB579 growth dn 65.6, Yeast life ext inactive and RAM inhibit inactive.
`CCC(=O)N1CCN(CCN=CC2=C(O)CC(c3cccs3)CC2=O)CC1` (configuration not stated) gave Measles CPE inactive, BB579 growth dn inactive, Yeast life ext 53 and RAM inhibit inactive.
Screening C=C(C)CN(CC)C(=O)CC1C(=O)NCCN1C (configuration not stated) returned RAM inhibit inactive.
O=C(NCCc1ccccc1)C1CCN(S(=O)(=O)c2cccc3nsnc23)CC1 was read as Measles CPE 49.1, BB579 growth dn inactive, Yeast life ext inactive and RAM inhibit inactive.
`O=C(CSc1ccc2c(c1)OCCO2)NCCc1ccc(Cl)cc1Cl` gave Measles CPE inactive, BB579 growth dn inactive, Yeast life ext inactive and RAM inhibit 8.4.
`COc1ccc(C(=O)/C=C/N2CCCCC2)cc1OC` gave Measles CPE inactive, BB579 growth dn 53, Yeast life ext inactive and RAM inhibit inactive.
Screening Cc1cccc(-c2noc(CCCC(=O)Nc3cccnc3)n2)c1 returned Measles CPE active, BB579 growth dn inactive, Yeast life ext inactive and RAM inhibit inactive.
`O=C(NCc1ccccn1)c1c(O)c2cccc3c2n(c1=O)CC3` gave Measles CPE inactive, BB579 growth dn inactive, Yeast life ext inactive and RAM inhibit inactive.
`COc1ccccc1N1CCN(Cc2ccsc2)CC1` gave Measles CPE inactive, BB579 growth dn inactive, Yeast life ext inactive and RAM inhibit inactive.
O=[N+]([O-])c1cccc(/C([O-])=C(/C(=S)Nc2ccccc2)[n+]2ccccc2)c1 was read as Measles CPE inactive, BB579 growth dn inactive, Yeast life ext inactive and RAM inhibit inactive.
Screening CCC(C)c1ccc(NC(=O)C/C(C)=N/NC(=O)c2cnccn2)cc1 (configuration not stated) returned Measles CPE inactive, BB579 growth dn inactive, Yeast life ext inactive and RAM inhibit inactive.
CN1CCN(c2ncnc3c2[nH]c2ccc(F)cc23)CC1 was read as Measles CPE 50.4, BB579 growth dn inactive, Yeast life ext inactive and RAM inhibit inactive.
Cc1ccc(O)c(-c2cc(-c3ccccc3C)[nH]n2)c1 was read as Measles CPE inactive, BB579 growth dn 98.8, Yeast life ext inactive and RAM inhibit inactive.
`CCOC(=O)c1nn(-c2ccc(OCC)cc2)c2nc(-c3cccc(OC)c3)c(C#N)c(=O)n12` gave Measles CPE inactive, BB579 growth dn inactive, Yeast life ext inactive and RAM inhibit 9.7.
`Cc1ccc(SCCNC(=S)Nc2cc(C)ccc2C)cc1` gave Measles CPE inactive, BB579 growth dn inactive, Yeast life ext inactive and RAM inhibit 8.9.
CCn1c2ccccc2c2cc(NC(=O)COc3ccc(OC)cc3)ccc21 was read as Measles CPE inactive, BB579 growth dn inactive, Yeast life ext inactive and RAM inhibit inactive.
Cc1cccc(C(C)Nc2ccc([N+](=O)[O-])cn2)c1 (configuration not stated) was read as Measles CPE 42.5, BB579 growth dn inactive, Yeast life ext inactive and RAM inhibit inactive.
N#Cc1c(Nc2ccccc2)c(/C=N/NCCO)c[nH]c1=O was read as RAM inhibit inactive.
Screening Cc1ccc(OCCNC(=O)C(=O)NCc2ccco2)cc1 returned RAM inhibit inactive.
Screening O=C(Nc1cccc2cccnc12)C1CCCC1 returned Measles CPE 29, BB579 growth dn inactive, Yeast life ext inactive and RAM inhibit inactive.
For O=C(CCC(=O)OCC(=O)c1ccc([N+](=O)[O-])cc1)NC1CCCCC1 the results were Measles CPE inactive, BB579 growth dn inactive, Yeast life ext inactive and RAM inhibit inactive.
COc1ccc(CNC(=S)Nc2cccc(C)c2)cc1 was read as Measles CPE 40, BB579 growth dn inactive, Yeast life ext inactive and RAM inhibit inactive.
`CC1CC1c1ccc(/C=C(\C#N)C(=O)Nc2cc(Cl)ccc2Cl)o1` (configuration not stated) gave BB579 growth dn inactive, Yeast life ext inactive and RAM inhibit 8.7.
`Nc1ccc(NC(=O)c2cccs2)c(Cl)c1` gave Measles CPE inactive, BB579 growth dn inactive, Yeast life ext inactive and RAM inhibit inactive.
`O=C(O)c1cnc(-c2ccccc2)nc1Sc1ccc(Cl)cc1` gave Measles CPE inactive, BB579 growth dn inactive, Yeast life ext inactive and RAM inhibit 8.6.
Cc1ccc(C(c2c(C)n(C)n(-c3ccccc3)c2=O)c2c(C)n(C)n(-c3ccccc3)c2=O)s1 was read as RAM inhibit inactive.
`Cn1c(=O)c(C(=O)COC(=O)c2cc(-c3ccccc3)nc3ccccc23)c(N)n(Cc2ccccc2)c1=O` gave Measles CPE 25, BB579 growth dn inactive, Yeast life ext inactive and RAM inhibit inactive.
For O=C(COC(=O)c1cc(-c2cccs2)nc2ccccc12)NC1CCS(=O)(=O)C1 (configuration not stated) the results were RAM inhibit inactive.
`COc1cccc(/C=C/C(=O)OCC(=O)Nc2ccc(Cl)c(S(=O)(=O)N(C)C)c2)c1` gave RAM inhibit 8.5.
`CC(C)CNC(=O)CN(C1CCCCC1)S(C)(=O)=O` gave Measles CPE inactive, BB579 growth dn 43.6, Yeast life ext inactive and RAM inhibit inactive.
Screening COc1ccc(NCc2nnc(SCc3ccc(Cl)cc3)n2-c2ccccc2)cc1 returned Measles CPE inactive, BB579 growth dn inactive, Yeast life ext inactive and RAM inhibit inactive.
`Cn1c(=O)[nH]c(NC2CCCCC2)c(N=O)c1=O` gave Measles CPE 40.8, BB579 growth dn inactive, Yeast life ext inactive and RAM inhibit inactive.
O=C(Oc1cccc(NC(=O)c2ccco2)c1)c1ccc(Br)c(S(=O)(=O)N2CCCCC2)c1 was read as Measles CPE inactive, BB579 growth dn inactive, Yeast life ext inactive and RAM inhibit inactive.
O=C1CNC(=O)/C1=C/c1ccccc1 was read as Measles CPE inactive, BB579 growth dn inactive, Yeast life ext 29.4 and RAM inhibit inactive.
`CN(C)S(=O)(=O)c1ccc(NC(=O)N2CCN(c3ccccc3)CC2)cc1` gave Measles CPE 40, BB579 growth dn inactive, Yeast life ext inactive and RAM inhibit inactive.
Screening O=C(c1ccccc1)c1c[nH]c(C(=O)C(Cl)(Cl)Cl)c1 returned RAM inhibit inactive.
For CC(NC(=O)Nc1ccc(Cl)cc1)C(c1cccs1)N1CCOCC1 (configuration not stated) the results were Measles CPE inactive, BB579 growth dn 49, Yeast life ext inactive and RAM inhibit inactive.
